Calls of active or inactive are those of the source. The rule behind the calls is not given here.
How the values were obtained:
Rattus norvegicus [1] = test: Anticonvulsant activity in po dosed albino Sprague-Dawley rat measured at 5 hrs by maximal electroshock seizure test; assay type: functional
Summary of the method: (§1)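 Screened under the NIH anticonvulsant program in male albino Carworth Farms No. 1 mice (ip) and male albino Sprague-Dawley rats (ip or oral). Protection tested by maximal electroshock or 6 Hz (32 mA) psychomotor stimulation.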

Mus musculus [2] = test: Anticonvulsant activity in ip dosed albino Carworth Farms No. 1 mouse measured at 1 hr by maximal electroshock seizure test; assay type: functional; conditions: Carworth Farms No. 1, ip; summary of the method: as §1
[3] = Behavioural toxicity in po dosed albino Sprague-Dawley rat measured at 0.25 - 4 hrs; assay type: organism-based; conditions: in vivo
Summary of the method: (§2)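 Male albino Sprague-Dawley rats were dosed ip or orally. […] Protective index = TD50/ED50, the ED50 taken from maximal electroshock by the same route.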

Mus musculus [4] = test: Anticonvulsant activity in ip dosed albino Carworth Farms No. 1 mouse measured at 0.5 hrs by maximal electroshock seizure test; assay type: functional; conditions: Carworth Farms No. 1, ip; summary of the method: as §1
Rattus norvegicus [5] = organism: Rattus norvegicus; test: Frequency-dependent inhibition of voltage-gated sodium channel in rat embryonic cortical neurons assessed as current amplitude at 10 uM measured at holding potential of -80 mV by whole cell patch-clamp electrophysiology
Summary of the method: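 E19 rat cortical neurons cultured 7–10 days were recorded by whole-cell voltage clamp at room temperature. Compound was at 10 μM versus 0.1% DMSO. A pulse train was applied, and available current was taken as peak current at pulse N divided by peak at pulse 1.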

Mus musculus [6] = test: Anticonvulsant activity in ip dosed albino Carworth Farms No. 1 mouse measured at 0.5 hrs by 6Hz (32 mA) psychomotor seizure test; assay type: functional; conditions: Carworth Farms No. 1, ip; summary of the method: as §1
Rattus norvegicus [7] = test: Anticonvulsant activity in po dosed albino Sprague-Dawley rat measured at 0.5 - 4 hrs by maximal electroshock seizure test; assay type: functional; summary of the method: as §1
Rattus norvegicus [8] = organism: Rattus norvegicus; test: Inhibition of voltage-gated sodium channel in rat embryonic cortical neurons assessed as half-maximal voltage for steady state activation at 10 uM by whole cell patch-clamp electrophysiology (reference value: -27.1 +/- 1.3 mV)
Summary of the method: (§3)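 Rat embryonic day 19 cortical neurons, cultured 7–10 days, were whole-cell voltage-clamped at room temperature with 1–2 MΩ electrodes, with compound at 10 μM and 0.1% DMSO as control. Fast inactivation: 500 ms prepulses, then a test pulse. Activation: conductance G = I/(Vm − Vrev). V1/2 and k came from Boltzmann fits to individual cells, averaged (mean ± SEM), 5–7 cells per condition.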

Mus musculus [9] = test: (§4) Neurotoxicity in ip dosed albino Carworth Farms No. 1 mouse measured at 0.5 hrs by rotarod test; assay type: toxicity, organism-based; conditions: mouse, in vivo, 0.5 h
Summary of the method: (§5)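 Male albino Carworth Farms No. 1 mice were dosed ip. Protective index = TD50/ED50, the ED50 taken from the ip maximal electroshock test.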

[10] = Neurotoxicity in ip dosed albino Carworth Farms No. 1 mouse measured at 0.25 hrs by rotarod test; assay type: toxicity, organism-based; conditions: in vivo
[11] = Behavioural toxicity in ip dosed albino Sprague-Dawley rat measured at 0.25 hrs; assay type: organism-based; conditions: in vivo; summary of the method: as §2
Mus musculus [12] = test: Anticonvulsant activity in ip dosed albino Carworth Farms No. 1 mouse measured at 0.25 hrs by maximal electroshock seizure test; assay type: functional; conditions: Carworth Farms No. 1, ip; summary of the method: as §1
[13] = Protective index, ratio of TD50 for neurotoxicity in ip dosed albino Carworth Farms No. 1 mouse to ED50 for anticonvulsant activity in ip dosed MES albino Carworth Farms No. 1 mouse model; assay type: toxicity, organism-based; conditions: in vivo, read-out: Ratio TD50/ED50; summary of the method: as §5
Rattus norvegicus [14] = test: Anticonvulsant activity in ip dosed albino Sprague-Dawley rat measured at 0.25 hrs by maximal electroshock seizure test; assay type: functional; summary of the method: as §1
[15] = Protective index, ratio of TD50 for behavioural toxicity in ip dosed albino Sprague-Dawley rat to ED50 for anticonvulsant activity in ip dosed MES albino Sprague-Dawley rat model; assay type: organism-based; conditions: in vivo, read-out: Ratio TD50/ED50; summary of the method: as §2
Rattus norvegicus [16] = test: Anticonvulsant activity in po dosed albino Sprague-Dawley rat measured at 0.5 hrs by maximal electroshock seizure test; assay type: functional; summary of the method: as §1
[17] = Behavioural toxicity in po dosed albino Sprague-Dawley rat measured at 0.5 hrs; assay type: organism-based; conditions: in vivo; summary of the method: as §2
[18] = Behavioural toxicity in ip dosed albino Sprague-Dawley rat measured at 1 hr; assay type: organism-based; conditions: in vivo; summary of the method: as §2
Rattus norvegicus [19] = test: Anticonvulsant activity in po dosed albino Sprague-Dawley rat measured at 0.25 - 1 hr by maximal electroshock seizure test; assay type: functional; summary of the method: as §1
Rattus norvegicus [20] = test: Anticonvulsant activity in ip dosed albino Sprague-Dawley rat by maximal electroshock seizure test; assay type: functional
Summary of the method: (§6)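 Screened under the NIH Anticonvulsant Screening Program in male rodents, with mice and rats dosed ip and rats also dosed po. Maximal electroshock (MES) and 6 Hz (32 mA) psychomotor seizure tests were run.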

[21] = Behavioural toxicity in po dosed albino Sprague-Dawley rat; conditions: in vivo
Rattus norvegicus [22] = test: Anticonvulsant activity in po dosed albino Sprague-Dawley rat by maximal electroshock seizure test; assay type: functional; summary of the method: as §6
[23] = Behavioural toxicity in ip dosed albino Sprague-Dawley rat measured at 0.5 hrs; assay type: organism-based; conditions: in vivo
[24] = Protective index, ratio of TD50 for behavioural toxicity in po dosed albino Sprague-Dawley rat to ED50 for anticonvulsant activity in po dosed MES albino Sprague-Dawley rat model; assay type: organism-based; conditions: in vivo, read-out: Ratio TD50/ED50
Summary of the method: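 Male albino Sprague-Dawley rats were dosed ip or orally. Protective index = TD50/ED50, the ED50 taken from maximal electroshock by the same route.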

Rattus norvegicus [25] = test: Anticonvulsant activity in ip dosed albino Sprague-Dawley rat measured at 0.5 hrs by maximal electroshock seizure test; assay type: functional; summary of the method: as §6
Rattus norvegicus [26] = test: Anticonvulsant activity in po dosed albino Sprague-Dawley rat measured at 1 hr by maximal electroshock seizure test; assay type: functional; summary of the method: as §1
Rattus norvegicus [27] = organism: Rattus norvegicus; test: Inhibition of voltage-gated sodium channel in rat embryonic cortical neurons assessed as transition of channels to slow-inactivated state at 10 uM measured at -50 mV by whole cell patch-clamp electrophysiology
Summary of the method: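 E19 rat cortical neurons cultured 7–10 days were recorded by whole-cell voltage clamp at room temperature, with electrodes of 1–2 MΩ. Compound was at 10 μM versus 0.1% DMSO control. Slow inactivation at −50 mV was calculated as 1 minus normalized peak INa, from 5–8 cells per condition.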

Mus musculus [28] = test: Anticonvulsant activity in ip dosed albino Carworth Farms No. 1 mouse measured at 0.25 hrs by 6Hz (32 mA) psychomotor seizure test; assay type: functional; conditions: Carworth Farms No. 1, ip; summary of the method: as §1
Mus musculus [29] = test: Anticonvulsant activity in ip dosed albino Carworth Farms No. 1 mouse by maximal electroshock seizure test; assay type: functional; conditions: Carworth Farms No. 1, ip; summary of the method: as §6
Rattus norvegicus [30] = organism: Rattus norvegicus; test: Effect on steady state fast-inactivation of voltage-gated sodium channel in rat embryonic cortical neurons at 10 uM by whole cell patch-clamp electrophysiology; summary of the method: as §3
Rattus norvegicus [31] = organism: Rattus norvegicus; test: Effect on steady state activation of voltage-gated sodium channel in rat embryonic cortical neurons at 10 uM by whole cell patch-clamp electrophysiology; summary of the method: as §3
Mus musculus [32] = test: Anticonvulsant activity in ip dosed albino Carworth Farms No. 1 mouse measured at 0.5 - 2.0 hrs by maximal electroshock seizure test; assay type: functional; conditions: Carworth Farms No. 1, ip; summary of the method: as §1
Rattus norvegicus [33] = organism: Rattus norvegicus; test: Inhibition of voltage-gated sodium channel in rat embryonic cortical neurons assessed as decrease in fraction of current available at 10 uM measured at -50 mV by whole cell patch-clamp electrophysiology
Summary of the method: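 Embryonic cortical neurons were treated with 10 μM compound or 0.1% DMSO, whole-cell voltage clamp at room temperature. Slow inactivation was assessed at −50 mV, with the fraction inactivated taken as 1 minus the normalized INa. Student's t-test; 5–8 cells per condition.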

[34] = as §4; assay type: toxicity, organism-based; conditions: Carworth Farms No. 1, mouse, in vivo; summary of the method: as §5
Rattus norvegicus [35] = test: Anticonvulsant activity in po dosed albino Sprague-Dawley rat measured at 0.25 - 4.0 hrs by maximal electroshock seizure test; assay type: functional; summary of the method: as §6
Mus musculus [36] = test: Anticonvulsant activity in ip dosed albino Carworth Farms No. 1 mouse measured at 0.25-0.5 hrs by 6Hz (32 mA) psychomotor seizure test; assay type: functional; conditions: Carworth Farms No. 1, ip; summary of the method: as §6

CCC1(c2ccccc2)C(=O)NC(=O)NC1=O [PHENOBARBITAL]
ED50 (Rattus norvegicus [1]): 9.1 mg/kg
ED50 (Mus musculus [2]): 22 mg/kg

COC[C@@H](NC(C)=O)C(=O)NCc1ccc(Oc2cccc(C(F)(F)F)c2)cc1
TD50 [3]: > 30 mg/kg
ED50 (Mus musculus [4]): 10 mg/kg
inhibition (Rattus norvegicus [5]): inactive
ED50 (Mus musculus [6]): < 100 mg/kg
ED50 (Rattus norvegicus [7]): < 30 mg/kg
V1/2 (Rattus norvegicus [8]): -35.6 mV
TD50 (Mus musculus [9]): > 100 mg/kg

COC[C@@H](NC(C)=O)C(=O)NCc1ccc(Oc2cccc(C)c2)cc1
TD50 at 0.25 h [10]: 65 mg/kg
TD50 at 0.25 h [11]: 140 mg/kg
ED50 (Mus musculus [12]): 14 mg/kg
selectivity ratio [13]: 4.6
TD50 [3]: > 30 mg/kg
inhibition (Rattus norvegicus [5]): inactive
ED50 (Rattus norvegicus [14]): 12 mg/kg
ED50 (Mus musculus [6]): 100 mg/kg
selectivity ratio [15]: 12
ED50 (Rattus norvegicus [16]): < 30 mg/kg

COC[C@@H](NC(C)=O)C(=O)NCc1ccccc1 [LACOSAMIDE]
ED50 (Mus musculus [6]): 10 mg/kg
TD50 at 0.5 h [17]: > 500 mg/kg

COC[C@@H](NC(C)=O)C(=O)NCc1ccc(Oc2cccc(OC)c2)cc1
TD50 at 0.25 h [10]: 85 mg/kg
ED50 (Mus musculus [12]): 13 mg/kg
TD50 at 1 h [18]: 120 mg/kg
selectivity ratio [13]: 6.5
TD50 [3]: > 30 mg/kg
inhibition (Rattus norvegicus [5]): inactive
ED50 (Rattus norvegicus [14]): 15 mg/kg
ED50 (Mus musculus [6]): < 100 mg/kg
selectivity ratio [15]: 8
V1/2 (Rattus norvegicus [8]): -36.8 mV
ED50 (Rattus norvegicus [19]): 30 mg/kg

O=C1NC(=O)C(c2ccccc2)(c2ccccc2)N1 [PHENYTOIN]
ED50 (Rattus norvegicus [20]): 2.4 mg/kg
TD50 [21]: > 1000 mg/kg
ED50 (Rattus norvegicus [22]): 28 mg/kg

CCCC(CCC)C(=O)O [VALPROIC ACID]
ED50 (Mus musculus [12]): 270 mg/kg

COC[C@@H](NC(C)=O)C(=O)NCc1ccc(Oc2cccc(Cl)c2)cc1
TD50 at 0.5 h [23]: 49 mg/kg
TD50 at 0.25 h [10]: 47 mg/kg
selectivity ratio [24]: 18
ED50 (Rattus norvegicus [25]): 5.9 mg/kg
selectivity ratio [13]: 5
ED50 (Mus musculus [4]): 9.4 mg/kg
ED50 (Rattus norvegicus [26]): 12 mg/kg
inhibition (Rattus norvegicus [5]): inactive
selectivity ratio [15]: 8.3
inhibition (Rattus norvegicus [27]): Active
TD50 at 0.5 h [17]: 210 mg/kg
ED50 (Mus musculus [28]): 20 mg/kg

C[C@H](NCc1ccc(OCc2cccc(F)c2)cc1)C(N)=O [SAFINAMIDE]
ED50 (Mus musculus [29]): 4.1 mg/kg
ED50 (Rattus norvegicus [22]): 12 mg/kg

COC[C@@H](NC(C)=O)C(=O)NCc1ccc(Oc2ccccc2)cc1
Activity (Rattus norvegicus [30]): inactive
Activity (Rattus norvegicus [31]): inactive
ED50 (Mus musculus [32]): < 30 mg/kg
inhibition (Rattus norvegicus [5]): inactive
ED50 (Mus musculus [6]): < 30 mg/kg
inhibition (Rattus norvegicus [33]): Active
TD50 at 0.5 h [34]: < 100 mg/kg

COC[C@@H](NC(C)=O)C(=O)NCc1ccc(Oc2cccc(F)c2)cc1
ED50 (Mus musculus [12]): 5.5 mg/kg
selectivity ratio [13]: 4.2
TD50 [3]: > 10 mg/kg
ED50 (Rattus norvegicus [35]): < 10 mg/kg
ED50 (Mus musculus [36]): 10 mg/kg
inhibition (Rattus norvegicus [5]): inactive

— ChEMBL document CHEMBL3588826, “Chimeric derivatives of functionalized amino acids and α-aminoamides: compounds with anticonvulsant activity in seizure models and inhibitory actions on central, peripheral, and cardiac isoforms of voltage-gated sodium channels” (Bioorg Med Chem, 2015)
